pKi: −log10 of the molar value. Blank lines part the entries; values can stand above or below the compound they belong to. Activity calls are given as the source filed them. The calls are words filed in the database; no cut-off is given here.
What was measured:
[1] = target: T1, Thymidine kinase, cytosolic (Cricetulus griseus) (UniProt P09768); test: Inhibition of thymidine kinase in BHK21 (C13) cells using thymidine as substrate assessed as formation of TMP at 0.28 mM; assay type: cell-based; conditions: Mesocricetus auratus
T1 sequence (whole entry): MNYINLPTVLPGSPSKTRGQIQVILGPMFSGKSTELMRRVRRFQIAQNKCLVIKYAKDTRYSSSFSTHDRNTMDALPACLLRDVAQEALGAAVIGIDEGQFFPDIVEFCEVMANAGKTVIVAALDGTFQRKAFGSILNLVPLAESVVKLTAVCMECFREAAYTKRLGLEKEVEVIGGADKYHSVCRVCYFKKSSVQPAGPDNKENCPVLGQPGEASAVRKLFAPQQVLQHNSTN
Method in brief: (§1)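 BHK21(C13) 100000g supernatant in Tris-HCl 0.05 M pH 8.0, ATP 5 mM, MgCl2 2.5 mM, [14C]thymidine 3.6 μM, 10 min at 37 °C. Reaction stopped by boiling; [14C]TMP bound to DEAE-cellulose disks and counted by liquid scintillation, corrected for unincubated blanks.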

[2] = target: T1, Thymidine kinase, cytosolic (Cricetulus griseus); test: Inhibition of thymidine kinase in BHK21 (C13) cells using thymidine as substrate assessed as formation of TMP at 1.4 mM; assay type: cell-based; conditions: Mesocricetus auratus; method in brief: as §1
[3] = target: T1, Thymidine kinase, cytosolic (Cricetulus griseus); test: Activity at thymidine kinase in BHK21 (C13) cells at 60 uM after 30 mins relative to thymidine; assay type: cell-based; conditions: Mesocricetus auratus
Method in brief: (§2)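 Radiolabeled thymidine or 2'-deoxyuridine derivatives tested as substrates: 40 μL BHK21(C13) 100000g supernatant, Tris-HCl 0.05 M pH 8.0, ATP 5 mM, MgCl2 2.5 mM, no thymidine, 30 min at 37 °C. Products separated by paper electrophoresis in 0.05 M triethylammonium bicarbonate pH 7.6; radioactivity counted in the TMP region.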

[4] = target: T1, Thymidine kinase, cytosolic (Cricetulus griseus); test: Inhibition of thymidine kinase in BHK21 (C13) cells using thymidine as substrate assessed as formation of TMP at 6.6 mM; assay type: cell-based; conditions: Mesocricetus auratus; method in brief: as §1
[5] = target: T1, Thymidine kinase, cytosolic (Cricetulus griseus); test: Inhibition of thymidine kinase in BHK21 (C13) cells using thymidine as substrate assessed as formation of TMP at 13.2 mM; assay type: cell-based; conditions: Mesocricetus auratus; method in brief: as §1
[6] = target: T1, Thymidine kinase, cytosolic (Cricetulus griseus); test: Inhibition of thymidine kinase in BHK21 (C13) cells using thymidine as substrate assessed as formation of TMP at 3.4 mM; assay type: cell-based; conditions: Mesocricetus auratus; method in brief: as §1
[7] = target: T1, Thymidine kinase, cytosolic (Cricetulus griseus); test: Inhibition of thymidine kinase in BHK21 (C13) cells using thymidine as substrate assessed as formation of TMP at 6.8 mM; assay type: cell-based; conditions: Mesocricetus auratus; method in brief: as §1
[8] = target: T2, Thymidine kinase 2, mitochondrial (Homo sapiens) (UniProt O00142); test: Effect on human mitochondrial thymidine kinase using [14C]thymidine at 2 mM after 10 mins by liquid scintillation spectrometer analysis relative to control in presence of Mg2+
T2 sequence (whole entry): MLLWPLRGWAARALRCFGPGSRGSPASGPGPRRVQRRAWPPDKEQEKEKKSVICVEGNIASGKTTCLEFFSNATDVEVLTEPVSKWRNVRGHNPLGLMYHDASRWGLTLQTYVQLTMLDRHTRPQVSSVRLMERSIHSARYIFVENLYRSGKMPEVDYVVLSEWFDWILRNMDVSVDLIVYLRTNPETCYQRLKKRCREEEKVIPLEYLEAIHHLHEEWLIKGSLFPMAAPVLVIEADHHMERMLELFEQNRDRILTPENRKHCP

[9] = target: T3, Thymidine kinase, cytosolic (Homo sapiens) (UniProt P04183); test: Effect on human cytoplasmic thymidine kinase using [14C]thymidine at 2 mM after 10 mins by liquid scintillation spectrometer analysis relative to control in presence of Mg2+
T3 sequence (whole entry): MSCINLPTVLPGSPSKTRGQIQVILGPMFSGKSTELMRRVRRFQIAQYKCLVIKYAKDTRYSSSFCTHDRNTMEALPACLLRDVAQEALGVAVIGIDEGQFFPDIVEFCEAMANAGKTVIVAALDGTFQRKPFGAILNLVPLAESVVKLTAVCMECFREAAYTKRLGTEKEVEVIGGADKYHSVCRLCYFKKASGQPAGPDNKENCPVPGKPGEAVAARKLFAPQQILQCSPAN

[10] = target: T1, Thymidine kinase, cytosolic (Cricetulus griseus); test: Effect on thymidine kinase in BHK21 (C13) cells using [14C]thymidine at 5 mM after 10 mins by liquid scintillation spectrometer analysis relative to control in presence of Mg2+; assay type: cell-based; conditions: Mesocricetus auratus
Method in brief: (§3)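 BHK21(C13) high-speed supernatant, 10 min at 37 °C, [14C]TMP on DEAE-cellulose disks, scintillation counting. Phosphate donors (nucleoside triphosphates 5 mM, giving 2.5 mM Mg2+ triphosphates) tested with 14.4 μM [14C]thymidine. Inhibitor assays used 0.19 mM [14C]thymidine: 5-iodo nucleosides at 0.19 mM with saturating Mg2+-ATP, or dCTP 5 mM with ATP 5 mM and MgCl2 7.5 mM.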

[11] = target: T1, Thymidine kinase, cytosolic (Cricetulus griseus); test: Inhibition of thymidine kinase in BHK21 (C13) cells using thymidine as substrate assessed as formation of TMP at 5 mM; assay type: cell-based; conditions: Mesocricetus auratus; method in brief: as §1
[12] = target: T1, Thymidine kinase, cytosolic (Cricetulus griseus); test: Inhibition of thymidine kinase in BHK21 (C13) cells using thymidine as substrate assessed as formation of TMP at 10 mM; assay type: cell-based; conditions: Mesocricetus auratus; method in brief: as §1
[13] = target: T4, Thymidine kinase, cytosolic (Mus musculus, UniProt P04184); test: Competitive inhibition of thymidine kinase in mouse Ehrlich's ascites cells
T4 sequence (P04184 whole entry): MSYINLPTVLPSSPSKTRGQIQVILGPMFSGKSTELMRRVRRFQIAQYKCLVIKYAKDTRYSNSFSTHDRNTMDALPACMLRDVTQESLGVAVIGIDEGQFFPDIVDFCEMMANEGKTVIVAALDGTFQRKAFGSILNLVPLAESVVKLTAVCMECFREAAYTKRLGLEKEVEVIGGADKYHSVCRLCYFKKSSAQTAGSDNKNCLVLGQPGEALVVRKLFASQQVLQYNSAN

[14] = target: T1, Thymidine kinase, cytosolic (Cricetulus griseus); test: Inhibition of thymidine kinase in BHK21 (C13) cells using [14C]thymidine at 100 to 200 uM after 10 mins by liquid scintillation spectrometer analysis relative to control in presence of Mg2+; assay type: cell-based; conditions: Mesocricetus auratus
[15] = target: T1, Thymidine kinase, cytosolic (Cricetulus griseus); test: Inhibition of thymidine kinase in BHK21 (C13) cells using thymidine as substrate assessed as formation of TMP at 15.5 mM; assay type: cell-based; conditions: Mesocricetus auratus; method in brief: as §1
[16] = target: T1, Thymidine kinase, cytosolic (Cricetulus griseus); test: Inhibition of thymidine kinase in BHK21 (C13) cells using thymidine as substrate assessed as formation of TMP at 7.8 mM; assay type: cell-based; conditions: Mesocricetus auratus; method in brief: as §1
[17] = target: T1, Thymidine kinase, cytosolic (Cricetulus griseus); test: Inhibition of thymidine kinase in BHK21 (C13) cells using thymidine as substrate assessed as formation of TMP at 2 mM; assay type: cell-based; conditions: Mesocricetus auratus; method in brief: as §1
[18] = target: T1, Thymidine kinase, cytosolic (Cricetulus griseus); test: Inhibition of thymidine kinase in BHK21 (C13) cells using thymidine as substrate assessed as formation of TMP at 4 mM; assay type: cell-based; conditions: Mesocricetus auratus; method in brief: as §1
[19] = target: T1, Thymidine kinase, cytosolic (Cricetulus griseus); test: Inhibition of thymidine kinase in BHK21 (C13) cells using thymidine as substrate assessed as formation of TMP at 0.1 mM; assay type: cell-based; conditions: Mesocricetus auratus; method in brief: as §1
[20] = target: T1, Thymidine kinase, cytosolic (Cricetulus griseus); test: Inhibition of thymidine kinase in BHK21 (C13) cells using thymidine as substrate assessed as formation of TMP at 0.2 mM; assay type: cell-based; conditions: Mesocricetus auratus; method in brief: as §1
[21] = target: T1, Thymidine kinase, cytosolic (Cricetulus griseus); test: Activity at thymidine kinase in BHK21 (C13) cells at 54 to 542 uM after 30 mins relative to thymidine; assay type: cell-based; conditions: Mesocricetus auratus; method in brief: as §2
[22] = target: T1, Thymidine kinase, cytosolic (Cricetulus griseus); test: Inhibition of thymidine kinase in BHK21 (C13) cells using thymidine as substrate assessed as formation of TMP at 6 mM; assay type: cell-based; conditions: Mesocricetus auratus; method in brief: as §1
[23] = target: T1, Thymidine kinase, cytosolic (Cricetulus griseus); test: Inhibition of thymidine kinase in BHK21 (C13) cells using thymidine as substrate assessed as formation of TMP at 12 mM; assay type: cell-based; conditions: Mesocricetus auratus; method in brief: as §1
[24] = target: T2, Thymidine kinase 2, mitochondrial (Homo sapiens); test: Inhibition of human mitochondrial thymidine kinase using [14C]thymidine at 0.19 mM after 10 mins by liquid scintillation spectrometer analysis relative to control in presence of Mg2+
[25] = target: T2, Thymidine kinase 2, mitochondrial (Homo sapiens); test: Inhibition of human mitochondrial thymidine kinase using [14C]thymidine after 10 mins by liquid scintillation spectrometer analysis relative to control in presence of Mg2+
[26] = target: T3, Thymidine kinase, cytosolic (Homo sapiens); test: Inhibition of human cytoplasmic thymidine kinase using [14C]thymidine after 10 mins by liquid scintillation spectrometer analysis relative to control in presence of Mg2+
[27] = target: T1, Thymidine kinase, cytosolic (Cricetulus griseus); test: Inhibition of thymidine kinase in BHK21 (C13) cells using [14C]thymidine after 10 mins by liquid scintillation spectrometer analysis relative to control in presence of Mg2+; assay type: cell-based; conditions: Mesocricetus auratus; method in brief: as §3
[28] = target: T1, Thymidine kinase, cytosolic (Cricetulus griseus); test: Inhibition of thymidine kinase in BHK21 (C13) cells using [14C]thymidine at 200 uM after 10 mins by liquid scintillation spectrometer analysis relative to control in presence of Mg2+; assay type: cell-based; conditions: Mesocricetus auratus

- inhibition [1]: 31%
- inhibition [2]: 60%
SMILES: CCS[C@H]1C[C@H](n2cc(C)c(=O)[nH]c2=O)O[C@@H]1CO

- Activity [3]: < 0.25%
SMILES: CC(=O)NCCCC(=O)Nc1cn([C@H]2C[C@H](O)[C@@H](CO)O2)c(=O)[nH]c1=O

- inhibition [4]: 38%
- inhibition [5]: 77%
SMILES: CCCC(=O)NC[C@H]1O[C@@H](n2cc(C)c(=O)[nH]c2=O)C[C@@H]1O

- inhibition [6]: 13%
- inhibition [7]: 25%
SMILES: CCNc1cn([C@H]2C[C@H](O)[C@@H](CO)O2)c(=O)[nH]c1=O

- Activity [8]: 56%
- Activity [9]: 108%
- Activity [10]: 107%
SMILES: Nc1ncnc2c1ncn2[C@H]1C[C@H](O)[C@@H](COP(=O)(O)OP(=O)(O)OP(=O)(O)O)O1

- inhibition [11]: 24%
- inhibition [12]: 38%
SMILES: CCNc1ccn([C@H]2C[C@H](O)[C@@H](CO)O2)c(=O)n1

- pKi [13]: 4.62
SMILES: CCOC1N([C@H]2C[C@H](O)[C@@H](CO)O2)C(=O)NC(=O)C1(C)Br (single isomer, unassigned)

- inhibition [14]: Active
SMILES: CCC(=O)NCC(OP(=O)(O)OP(=O)(O)OP(=O)(O)O)[C@H]1O[C@@H](n2cc(C)c(=O)[nH]c2=O)C[C@@H]1O (single isomer, unassigned; more polar)

- inhibition [15]: 36%
- inhibition [16]: 18%
SMILES: CCCn1c(=O)ccn([C@H]2C[C@H](O)[C@@H](CO)O2)c1=O

- inhibition [17]: 22%
- inhibition [18]: 36%
SMILES: O=C(CI)NCCC(=O)Nc1cn([C@H]2C[C@H](O)[C@@H](CO)O2)c(=O)[nH]c1=O

- inhibition [19]: 16%
- inhibition [20]: 34%
SMILES: CCCn1c(=O)c(C)cn([C@H]2C[C@H](O)[C@@H](CO)O2)c1=O

- Activity [21]: < 0.25%
- inhibition [22]: 0%
- inhibition [23]: 0%
SMILES: CC(=O)NCc1cn([C@H]2C[C@H](O)[C@@H](CO)O2)c(=O)[nH]c1=O

- inhibition [24]: 64%
SMILES: Nc1nc(=O)n([C@H]2C[C@H](O)[C@@H](CO)O2)cc1I

- inhibition [25]: 82%
- inhibition [26]: 15%
- inhibition [27]: 27%
SMILES: Nc1ccn([C@H]2C[C@H](O)[C@@H](COP(=O)(O)OP(=O)(O)OP(=O)(O)O)O2)c(=O)n1

- inhibition [28]: Active
SMILES: CC(=O)Nc1cn([C@H]2C[C@H](O)[C@@H](COP(=O)(O)OP(=O)(O)OP(=O)(O)O)O2)c(=O)[nH]c1=O

Source: ChEMBL document CHEMBL3227986, “Design of species- or isozyme-specific enzyme inhibitors. 1. Effect of thymidine substituents on affinity for the thymidine site of hamster cytoplasmic thymidine kinase” (J Med Chem, 1979)
